# According to ChEMBL document CHEMBL1124289, “6-(Alkylamino)-9-benzyl-9H-purines. A new class of anticonvulsant agents” (1988):
# Test system: Rattus norvegicus
# Test: Ability to protect Sprague-Dawley male rats against maximal electroshock-induced seizures (MES) intraperitoneally. Inhibition at 25 mg/kg
# Format: functional
# Conditions: ip, route intraperitoneal
# Procedure, shortened: (§1)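 Male Sprague-Dawley rats dosed with compound as a solution or fine dispersion in water or 5% methylcellulose, then given maximal electroshock. Protection means abolition of the hind-limb extensor component.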
row,SMILES,inhibition in vivo at 25 mg/kg [%]
1,CC(C)N(C)c1ncnc2c1ncn2Cc1ccccc1,17
2,c1ccc(Cn2cnc3c(N4CCC4)ncnc32)cc1,17
3,COc1ccc(Cn2cnc3c(N(C)C)ncnc32)cc1,0
4,CN(C)c1ncnc2c1ncn2Cc1ccccc1Cl,84
5,CN(C)c1ncnc2c1ncn2Cc1cccc([N+](=O)[O-])c1,17
6,CN(C)c1ncnc2c1ncn2Cc1ccc(F)cc1,33
7,C[C@H](c1ccccc1)n1cnc2c(N(C)C)ncnc21,33
8,C[C@@H](c1ccccc1)n1cnc2c(N(C)C)ncnc21,33
9,Oc1ncnc2c1ncn2Cc1ccccc1,17
10,CN(C)c1ncnc2c1ncn2CC1CCCCC1,0
11,c1ccc(Cn2cnc3c(Nc4ccccc4)ncnc32)cc1,0
12,Cc1ccc(Cn2cnc3c(N(C)C)ncnc32)cc1,0
13,CN(C=O)c1ncnc2c1ncn2Cc1ccccc1,0
14,CN(C)c1ncnc2c1ncn2Cc1ccc(Cl)c(Cl)c1,0
15,CN(C)c1ncnc2c1ncn2Cc1cccc(OCc2ccccc2)c1,33
16,OCCNc1ncnc2c1ncn2Cc1ccccc1,84
17,CN(C)c1ncnc2c1ncn2Cc1cccc(O)c1,0
18,CN(C)c1ncnc2c1ncn2Cc1ccc(Cl)cc1,0
19,CN(C)c1ncnc2c1ncn2Cc1ccc(C#N)cc1,0
20,COc1ccccc1Cn1cnc2c(N(C)C)ncnc21,0
21,CN(C)c1ncnc2c1ncn2CCc1ccccc1,33
22,CN(C)c1ncnc2c1ncn2Cc1ccc([N+](=O)[O-])cc1,0
23,CN(c1ncnc2c1ncn2Cc1ccccc1)C1CCCC1,17
24,CN(C)c1ncnc2c1ncn2Cc1cccc(C#N)c1,17
25,CN(C)c1ncnc2c1ncn2C,33
26,CN(C)c1ncnc2c1ncn2Cc1ccc(O)cc1,0
27,CSc1ncnc2c1ncn2Cc1ccccc1 [9-BENZYL-6-METHYLSULFANYL-9H-PURINE],30
28,Nc1ncnc2c1ncn2Cc1ccccc1 [9-BENZYL-9H-ADENINE],33
29,c1ccc(Cn2cnc3cncnc32)cc1 [9-BENZYL-9H-PURINE],33

# Test system: Rattus norvegicus
# Test: Ability to protect Sprague-Dawley male rats against maximal electroshock-induced seizures (MES) intraperitoneally; Inhibition at 12.5 mg/kg
# Format: functional
# Conditions: ip, route intraperitoneal
# Procedure, shortened: as §1
row,SMILES,inhibition in vivo at 12.5 mg/kg [%]
1,CN(C)c1ncnc2c1ncn2-c1ccccc1,0

# Test system: Rattus norvegicus
# Test: Ability to protect Sprague-Dawley male rats against maximal electroshock-induced seizures (MES) per orally; Inhibition at 25 mg/kg
# Format: functional
# Conditions: po
# Procedure, shortened: as §1
row,SMILES,inhibition in vivo at 25 mg/kg [%]
1,OCCNc1ncnc2c1ncn2Cc1ccccc1,17

# Test system: Rattus norvegicus
# Test: Protective effects in maximal electroshock induced seizures in rats following i.p. administration.
# Format: functional
# Conditions: ip
# Procedure, shortened: (§2)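 Male Sprague-Dawley rats, compound given orally or ip as a solution or fine dispersion in water or 5% methylcellulose before maximal electroshock. ED50 is the dose protecting 50% against hind-limb extension, by the Miller–Tainter method. Either ≥12 animals per dose at four doses (with standard error) or three doses with six animals per point.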
row,SMILES,ED50 [mg/kg]
1,CN(C)c1ncnc2c1ncn2Cc1cccs1,10
2,Cc1ccccc1Cn1cnc2c(N(C)C)ncnc21,9
3,CCN(C)c1ncnc2c1ncn2Cc1ccccc1,8
4,CN(C)c1ncnc2c1ncn2Cc1ccc(N)cc1,25
5,CN(C)c1ncnc2c1ncn2Cc1cccc(I)c1,11
6,CN(C)c1ncnc2c1ncn2Cc1cccc(Cl)c1,4.5
7,CN(C)c1ncnc2c1ncn2Cc1ccco1,18
8,CN(C)c1ncnc2c1ncn2Cc1cc(Cl)cc(Cl)c1,7
9,CNc1ncnc2c1ncn2Cc1ccccc1,5
10,CN(C)c1ncnc2c1ncn2Cc1ccccc1,6
11,CN(C)c1ncnc2c1ncn2Cc1ccccc1F,8.8
12,CN(C)c1ncnc2c1ncn2Cc1cccc(F)c1,8.4
13,Cc1cccc(Cn2cnc3c(N(C)C)ncnc32)c1,25
14,c1ccc(Cn2cnc3c(NC4CC4)ncnc32)cc1,8.6
15,CN(C)c1ncnc2c1ncn2Cc1ccccc1[N+](=O)[O-],25
16,CN(C)c1ncnc2c1ncn2Cc1ccccc1N,20
17,CN(C)c1ncnc2c1ncn2Cc1cccc(C(F)(F)F)c1,12
18,CN(C)c1ncnc2c1ncn2Cc1cccc(Br)c1,13
19,COc1cccc(Cn2cnc3c(N(C)C)ncnc32)c1,12.5
20,COc1ncnc2c1ncn2Cc1ccccc1 [9-BENZYL-6-METHOXY-9H-PURINE],10
21,O=C1NC(=O)C(c2ccccc2)(c2ccccc2)N1 [PHENYTOIN],9.6

# Organism: Rattus norvegicus
# Test: Ability to protect Sprague-Dawley male rats against maximal electroshock-induced seizures (MES) perorally
# Format: functional
# Conditions: po
# Procedure, shortened: as §2
row,SMILES,ED50 [mg/kg]
1,CCN(C)c1ncnc2c1ncn2Cc1ccccc1,30
2,CN(C)c1ncnc2c1ncn2Cc1cccc(Cl)c1,18
3,CNc1ncnc2c1ncn2Cc1ccccc1,12
4,CN(C)c1ncnc2c1ncn2Cc1ccccc1,12
5,COc1ncnc2c1ncn2Cc1ccccc1 [9-BENZYL-6-METHOXY-9H-PURINE],21
6,O=C1NC(=O)C(c2ccccc2)(c2ccccc2)N1 [PHENYTOIN],20
